Results: ChEMBL document CHEMBL1806486, “Discovery and evaluation of 3-phenyl-1H-5-pyrazolylamine-based derivatives as potent, selective and efficacious inhibitors of FMS-like tyrosine kinase-3 (FLT3)” (Bioorg Med Chem, 2011)
Active and inactive are the calls of the source. The rule behind the calls is not given here.

Columns and labels:
K562 = assay: Antiproliferation activity against human K562 cells expressing wild type BCR/ABL after 72 hrs by MTS method; format: functional; settings: K562, 72 h
[1] = Volume of distribution at steady state in Sprague-Dawley rat at 5 mg/kg, iv and 20 mg/kg, po; format: ADME, organism-based; settings: in vivo, read-out: Vdss
[2] = target: Platelet-derived growth factor receptor beta (Homo sapiens) (UniProt P09619); assay: Inhibition of PDGFR beta at 0.1 uM
MOLM-13 [3] = assay: Antiproliferation activity against human MOLM13 cells expressing FLT3 mutation assessed as cell viability after 72 hrs by MTS method; format: functional; settings: MOLM-13, 72 h
[4] = Half life in Sprague-Dawley rat at 5 mg/kg, iv and 20 mg/kg, po; format: ADME, organism-based; settings: in vivo
[5] = Antiproliferation activity against human RS4:11 cells expressing wild type FLT3 after 72 hrs by MTS method; format: functional; settings: RS4-11, 72 h
[6] = target: High affinity nerve growth factor receptor (Homo sapiens) (UniProt P04629); assay: Inhibition of TRKA at 0.1 uM
[7] = target: Vascular endothelial growth factor receptor 3 (Homo sapiens) (UniProt P35916); assay: Inhibition of VEGFR3 at 0.1 uM
MOLM-13 [8] = assay: Antitumor activity against human MOLM13 cells xenografted in athymic nu/nu nude mouse assessed as inhibition of tumor growth at 10 mg/kg, iv qd administered for 1 to 5 and 8 to 12 days measured during first 5 days of treatment; format: functional, organism-based; design: dose 10 mg/kg
Method in brief: (§1)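 Athymic nu/nu mice (9 weeks old) received 1 × 10^6 MOLM-13 cells s.c. in the left flank. They were randomized at a mean tumor volume of about 200 mm3, with 7–8 per group. Dosing was iv once daily at 10 or 50 mg/kg on days 1–5 and 8–12, in 10% DMSO/20% Cremophor/70% saline. Vehicle controls were dosed the same way. Caliper volume = (width × length²)/2, reported as mean ± SEM.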

MV4-11 [9] = assay: Antitumor activity against human MV4-11 cells xenografted in athymic nu/nu nude mouse assessed as inhibition of tumor growth at 50 mg/kg, iv qd for 1 to 5 and 8 to 12 days; format: functional, organism-based; design: dose 50 mg/kg
Method in brief: (§2)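 Nude nu/nu mice (9 weeks old) received 1 × 10^6 MV4;11 cells s.c. in the left flank. Treatment began at a mean tumor volume of about 500 mm3, with n = 8 per group. Dosing was iv once daily at 10, 25 or 50 mg/kg on days 1–5 and 8–12, in DMSO/Cremophor/saline vehicle, with vehicle controls. Tumor volume was measured by caliper as (width × length²)/2.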

[10] = target: Macrophage colony-stimulating factor 1 receptor (Homo sapiens) (UniProt P07333); assay: Inhibition of CSF1R at 0.1 uM
MOLM-13 [11] = assay: Antitumor activity against human MOLM13 cells xenografted in iv dosed athymic nu/nu nude mouse assessed as inhibition of tumor growth administered qd for two weeks; format: functional, organism-based; method in brief: as §1
Mus musculus = assay: Toxicity in normal mouse assessed as reduction of body weight at 50 mg/kg, iv for continuous 5 days; settings: in vivo, 120 h
[12] = target: Proto-oncogene tyrosine-protein kinase receptor Ret (Homo sapiens) (UniProt P07949); assay: Inhibition of RET at 0.1 uM
MV4-11 [13] = assay: Antitumor activity against human MV4-11 cells xenografted in athymic nu/nu nude mouse assessed as inhibition of tumor growth at 50 mg/kg, iv qd for 1 to 5 and 8 to 12 days measured after completion of treatment; format: functional, organism-based; design: dose 50 mg/kg; method in brief: as §2
[14] = target: T1, Receptor-type tyrosine-protein kinase FLT3 (Homo sapiens, UniProt P36888); assay: Inhibition of GST-tagged FLT3 expressing wild type kinase domain expressed in Sf9 insect cells after 4 hrs by Kinase-Glo assay
T1 sequence (P36888 whole entry): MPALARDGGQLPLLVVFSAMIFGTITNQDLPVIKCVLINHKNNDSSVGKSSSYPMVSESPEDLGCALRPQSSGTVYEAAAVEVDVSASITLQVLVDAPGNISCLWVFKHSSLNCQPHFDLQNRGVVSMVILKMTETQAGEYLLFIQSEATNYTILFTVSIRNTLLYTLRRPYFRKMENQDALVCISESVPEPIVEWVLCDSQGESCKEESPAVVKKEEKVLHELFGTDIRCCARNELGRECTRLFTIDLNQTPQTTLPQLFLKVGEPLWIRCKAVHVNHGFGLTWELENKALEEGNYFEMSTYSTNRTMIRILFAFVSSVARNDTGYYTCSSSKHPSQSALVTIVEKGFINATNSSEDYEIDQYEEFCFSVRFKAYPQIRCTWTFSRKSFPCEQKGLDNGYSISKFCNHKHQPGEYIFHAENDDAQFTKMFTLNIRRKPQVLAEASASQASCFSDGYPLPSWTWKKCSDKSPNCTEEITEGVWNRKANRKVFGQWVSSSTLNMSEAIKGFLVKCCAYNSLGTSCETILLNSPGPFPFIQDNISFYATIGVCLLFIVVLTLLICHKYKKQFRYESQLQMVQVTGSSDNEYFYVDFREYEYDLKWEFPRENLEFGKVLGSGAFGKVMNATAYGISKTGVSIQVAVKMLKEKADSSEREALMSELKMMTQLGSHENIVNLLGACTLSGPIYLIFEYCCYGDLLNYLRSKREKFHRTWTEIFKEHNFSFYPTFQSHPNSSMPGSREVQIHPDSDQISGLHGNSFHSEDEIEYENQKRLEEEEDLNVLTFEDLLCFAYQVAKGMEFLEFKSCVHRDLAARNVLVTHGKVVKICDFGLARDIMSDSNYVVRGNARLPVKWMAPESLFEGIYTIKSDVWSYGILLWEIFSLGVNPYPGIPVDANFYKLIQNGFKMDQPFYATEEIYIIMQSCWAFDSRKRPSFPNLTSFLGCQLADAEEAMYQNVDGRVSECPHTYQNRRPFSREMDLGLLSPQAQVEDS

MOLM-13 [15] = assay: Antitumor activity against human MOLM13 cells xenografted in athymic nu/nu nude mouse assessed as tumor growth regression at 50 mg/kg, iv qd administered for 1 to 5 and 8 to 12 days; format: functional, organism-based; design: dose 50 mg/kg; method in brief: as §1
[16] = target: Proto-oncogene tyrosine-protein kinase Src (Homo sapiens) (UniProt P12931); assay: Inhibition of SRC at 0.1 uM
MV4-11 [17] = assay: Antitumor activity against human MV4-11 cells xenografted in athymic nu/nu nude mouse assessed as tumor regrowth at 50 mg/kg, iv qd for 1 to 5 and 8 to 12 days measured after 20 days; format: functional, organism-based; design: dose 50 mg/kg; method in brief: as §2
[18] = target: Vascular endothelial growth factor receptor 1 (Homo sapiens, UniProt P17948); assay: Inhibition of recombinant GST-tagged VEGFR1 expressed in Sf9 insect cells after 120 mins by Kinase-Glo assay
Method in brief: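 GST-VEGFR1 (R781–I1338) or GST-VEGFR2 (V789–V1356) kinase domain, 50–100 ng, from Sf9 cells. Read-out was Kinase-Glo Plus luminescence.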

MOLT-4 = assay: Antiproliferation activity against human MOLT4 after 72 hrs by MTS method; format: functional; settings: MOLT-4, 72 h

Proto-oncogene tyrosine-protein kinase receptor Ret (Homo sapiens), sequence (P07949 whole entry): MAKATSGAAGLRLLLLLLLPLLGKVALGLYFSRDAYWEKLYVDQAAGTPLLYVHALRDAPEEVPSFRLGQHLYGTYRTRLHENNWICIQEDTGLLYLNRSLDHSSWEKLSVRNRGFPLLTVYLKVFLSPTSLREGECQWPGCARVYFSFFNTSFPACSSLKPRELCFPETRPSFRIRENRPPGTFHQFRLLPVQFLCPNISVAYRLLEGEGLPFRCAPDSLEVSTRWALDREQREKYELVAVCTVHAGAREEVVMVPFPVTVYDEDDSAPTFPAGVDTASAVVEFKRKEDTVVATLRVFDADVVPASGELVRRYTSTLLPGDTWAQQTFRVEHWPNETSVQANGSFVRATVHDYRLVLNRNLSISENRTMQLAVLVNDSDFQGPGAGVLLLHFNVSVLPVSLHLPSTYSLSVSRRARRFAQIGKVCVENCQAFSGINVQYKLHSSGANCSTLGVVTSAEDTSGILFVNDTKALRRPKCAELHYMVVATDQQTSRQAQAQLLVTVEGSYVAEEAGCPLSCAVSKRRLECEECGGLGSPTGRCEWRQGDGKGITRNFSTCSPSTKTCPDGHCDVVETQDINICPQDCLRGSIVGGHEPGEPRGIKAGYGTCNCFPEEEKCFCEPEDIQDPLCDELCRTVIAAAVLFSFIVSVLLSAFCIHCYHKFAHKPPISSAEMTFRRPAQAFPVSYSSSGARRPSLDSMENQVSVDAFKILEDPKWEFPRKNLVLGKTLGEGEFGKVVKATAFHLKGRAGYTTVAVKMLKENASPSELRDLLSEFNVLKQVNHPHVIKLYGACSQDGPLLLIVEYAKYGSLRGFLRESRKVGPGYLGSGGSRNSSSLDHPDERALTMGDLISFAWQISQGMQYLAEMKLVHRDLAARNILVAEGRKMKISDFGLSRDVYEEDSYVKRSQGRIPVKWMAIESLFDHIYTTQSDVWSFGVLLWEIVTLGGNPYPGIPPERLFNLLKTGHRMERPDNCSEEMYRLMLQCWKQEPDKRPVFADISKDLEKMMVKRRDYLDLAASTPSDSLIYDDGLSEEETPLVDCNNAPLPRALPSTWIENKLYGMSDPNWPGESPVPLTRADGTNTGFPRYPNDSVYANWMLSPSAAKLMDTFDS
Vascular endothelial growth factor receptor 3 (Homo sapiens), sequence (P35916 whole entry): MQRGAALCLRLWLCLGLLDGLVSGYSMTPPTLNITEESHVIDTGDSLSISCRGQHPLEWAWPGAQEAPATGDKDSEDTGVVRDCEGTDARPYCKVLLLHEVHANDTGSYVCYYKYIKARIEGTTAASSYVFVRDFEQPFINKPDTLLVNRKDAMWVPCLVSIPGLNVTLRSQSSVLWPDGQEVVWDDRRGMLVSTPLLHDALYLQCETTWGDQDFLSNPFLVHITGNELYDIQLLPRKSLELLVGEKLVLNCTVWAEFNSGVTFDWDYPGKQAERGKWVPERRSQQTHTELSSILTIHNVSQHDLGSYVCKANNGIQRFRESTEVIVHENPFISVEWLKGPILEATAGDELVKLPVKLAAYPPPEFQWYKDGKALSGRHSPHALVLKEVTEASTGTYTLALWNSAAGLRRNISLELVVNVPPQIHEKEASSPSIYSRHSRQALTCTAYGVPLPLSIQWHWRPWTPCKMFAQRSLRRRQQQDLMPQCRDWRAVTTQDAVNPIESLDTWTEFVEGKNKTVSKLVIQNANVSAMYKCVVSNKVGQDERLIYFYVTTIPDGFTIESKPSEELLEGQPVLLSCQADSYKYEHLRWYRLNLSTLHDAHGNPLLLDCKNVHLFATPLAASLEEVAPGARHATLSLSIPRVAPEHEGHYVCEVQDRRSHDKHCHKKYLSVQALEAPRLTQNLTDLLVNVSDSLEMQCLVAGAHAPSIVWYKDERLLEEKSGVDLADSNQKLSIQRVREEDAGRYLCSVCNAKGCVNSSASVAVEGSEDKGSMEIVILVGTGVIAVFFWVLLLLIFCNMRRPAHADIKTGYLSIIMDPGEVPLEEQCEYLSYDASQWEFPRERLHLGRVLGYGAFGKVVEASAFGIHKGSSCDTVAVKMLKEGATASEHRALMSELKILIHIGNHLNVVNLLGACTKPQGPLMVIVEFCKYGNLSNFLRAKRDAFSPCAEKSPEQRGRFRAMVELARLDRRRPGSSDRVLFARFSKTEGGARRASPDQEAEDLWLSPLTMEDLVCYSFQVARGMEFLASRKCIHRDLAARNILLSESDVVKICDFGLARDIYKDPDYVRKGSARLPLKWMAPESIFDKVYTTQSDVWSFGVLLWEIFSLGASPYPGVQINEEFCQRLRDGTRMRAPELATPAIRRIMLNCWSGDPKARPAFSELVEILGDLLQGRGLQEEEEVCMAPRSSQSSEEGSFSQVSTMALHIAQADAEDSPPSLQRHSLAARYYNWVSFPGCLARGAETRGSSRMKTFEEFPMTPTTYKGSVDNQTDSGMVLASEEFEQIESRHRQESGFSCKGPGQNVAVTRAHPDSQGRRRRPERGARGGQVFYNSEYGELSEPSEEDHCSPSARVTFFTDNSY
Proto-oncogene tyrosine-protein kinase Src (Homo sapiens), sequence (P12931 2-536 limits assumed): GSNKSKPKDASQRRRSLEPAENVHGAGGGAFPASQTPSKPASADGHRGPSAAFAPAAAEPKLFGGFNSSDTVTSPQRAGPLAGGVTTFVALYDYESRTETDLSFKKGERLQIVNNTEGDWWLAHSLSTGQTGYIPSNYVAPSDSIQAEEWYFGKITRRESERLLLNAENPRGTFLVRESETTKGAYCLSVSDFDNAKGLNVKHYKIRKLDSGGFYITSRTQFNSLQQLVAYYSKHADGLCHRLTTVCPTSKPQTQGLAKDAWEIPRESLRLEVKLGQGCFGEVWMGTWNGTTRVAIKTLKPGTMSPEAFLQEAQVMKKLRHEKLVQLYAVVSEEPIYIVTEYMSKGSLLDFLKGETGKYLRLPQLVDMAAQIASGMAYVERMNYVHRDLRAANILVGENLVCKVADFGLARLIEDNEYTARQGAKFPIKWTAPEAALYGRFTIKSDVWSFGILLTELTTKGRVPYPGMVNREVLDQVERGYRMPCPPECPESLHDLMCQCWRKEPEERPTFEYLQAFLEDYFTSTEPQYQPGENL
Macrophage colony-stimulating factor 1 receptor (Homo sapiens), sequence (P07333 whole entry): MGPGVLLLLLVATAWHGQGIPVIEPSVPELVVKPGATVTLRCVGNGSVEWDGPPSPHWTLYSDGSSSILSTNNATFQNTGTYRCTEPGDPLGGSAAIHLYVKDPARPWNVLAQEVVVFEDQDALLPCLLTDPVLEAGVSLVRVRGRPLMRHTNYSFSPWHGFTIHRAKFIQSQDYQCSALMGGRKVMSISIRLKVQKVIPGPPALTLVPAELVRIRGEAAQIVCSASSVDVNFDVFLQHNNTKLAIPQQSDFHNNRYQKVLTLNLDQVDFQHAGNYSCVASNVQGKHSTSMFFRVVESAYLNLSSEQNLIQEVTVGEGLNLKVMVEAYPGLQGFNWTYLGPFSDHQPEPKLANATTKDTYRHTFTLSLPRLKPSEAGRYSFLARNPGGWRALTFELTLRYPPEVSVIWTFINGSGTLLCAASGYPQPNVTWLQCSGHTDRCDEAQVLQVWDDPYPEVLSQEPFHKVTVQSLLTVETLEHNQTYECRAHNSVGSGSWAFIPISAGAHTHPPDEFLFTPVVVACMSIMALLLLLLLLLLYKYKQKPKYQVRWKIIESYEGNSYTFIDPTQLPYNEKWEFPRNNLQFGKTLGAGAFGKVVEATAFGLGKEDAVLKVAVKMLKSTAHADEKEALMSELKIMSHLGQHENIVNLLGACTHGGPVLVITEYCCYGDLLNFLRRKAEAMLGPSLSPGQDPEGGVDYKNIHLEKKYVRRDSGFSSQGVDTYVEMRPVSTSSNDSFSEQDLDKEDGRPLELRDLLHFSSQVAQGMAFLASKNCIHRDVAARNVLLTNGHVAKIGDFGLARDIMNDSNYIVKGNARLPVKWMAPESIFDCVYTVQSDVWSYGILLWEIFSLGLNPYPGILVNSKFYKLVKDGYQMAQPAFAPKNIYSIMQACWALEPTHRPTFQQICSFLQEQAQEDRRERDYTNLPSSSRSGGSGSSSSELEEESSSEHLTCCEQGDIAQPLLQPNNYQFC
Platelet-derived growth factor receptor beta (Homo sapiens), sequence (P09619 whole entry): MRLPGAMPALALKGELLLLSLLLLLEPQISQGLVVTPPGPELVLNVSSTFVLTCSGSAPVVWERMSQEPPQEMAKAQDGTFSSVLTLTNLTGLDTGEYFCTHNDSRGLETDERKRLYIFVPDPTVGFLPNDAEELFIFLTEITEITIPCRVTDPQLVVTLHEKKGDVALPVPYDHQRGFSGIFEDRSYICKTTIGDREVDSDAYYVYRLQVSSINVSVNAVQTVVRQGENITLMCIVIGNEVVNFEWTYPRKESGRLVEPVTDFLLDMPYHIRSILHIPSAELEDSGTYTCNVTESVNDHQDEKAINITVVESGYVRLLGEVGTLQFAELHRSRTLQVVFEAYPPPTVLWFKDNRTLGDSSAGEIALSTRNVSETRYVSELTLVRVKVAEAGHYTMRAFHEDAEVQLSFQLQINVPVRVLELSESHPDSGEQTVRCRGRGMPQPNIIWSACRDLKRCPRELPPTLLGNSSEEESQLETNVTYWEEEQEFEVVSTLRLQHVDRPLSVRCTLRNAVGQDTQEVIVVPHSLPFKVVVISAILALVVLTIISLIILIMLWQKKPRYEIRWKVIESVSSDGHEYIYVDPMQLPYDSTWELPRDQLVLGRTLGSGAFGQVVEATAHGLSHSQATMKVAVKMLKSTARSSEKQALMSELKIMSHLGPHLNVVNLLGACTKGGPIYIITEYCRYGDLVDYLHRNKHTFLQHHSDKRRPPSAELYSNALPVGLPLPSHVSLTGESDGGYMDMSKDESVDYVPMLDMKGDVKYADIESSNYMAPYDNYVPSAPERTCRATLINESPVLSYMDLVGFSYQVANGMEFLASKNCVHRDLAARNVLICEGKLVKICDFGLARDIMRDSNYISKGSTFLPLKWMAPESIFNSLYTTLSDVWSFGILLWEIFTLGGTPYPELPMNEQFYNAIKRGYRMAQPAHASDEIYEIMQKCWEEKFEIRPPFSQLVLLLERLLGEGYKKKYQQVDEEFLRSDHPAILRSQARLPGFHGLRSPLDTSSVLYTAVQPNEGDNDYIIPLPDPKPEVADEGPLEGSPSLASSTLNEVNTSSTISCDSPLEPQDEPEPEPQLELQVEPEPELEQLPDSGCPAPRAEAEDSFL

Question: With `Cc1nc(Nc2cc(-c3cccc(NS(=O)(=O)c4ccccc4)c3)n[nH]2)cc(N2CCN(C)CC2)n1` as the compound, how does the GI50 (K562) read?
Answer: > 10 µM

Question: And the Vd [1]?
Answer: 6.6 L/kg

Question: What about the inhibition [2] of the same compound?
Answer: 18%

Question: What about the GI50 (MOLM-13 [3]) of the same compound?
Answer: 0.021 µM

Question: And the half-life [4]?
Answer: 4.2 h

Question: What about the GI50 [5] of the same compound?
Answer: 10 µM

Question: And the inhibition [6]?
Answer: 96%

Question: What about the inhibition [7] of the same compound?
Answer: 31%

Question: What about the Activity (MOLM-13 [8]) of the same compound?
Answer: Active

Question: And the Activity (MV4-11 [9])?
Answer: Active

Question: And the inhibition [10]?
Answer: 16%

Question: What about the Activity (MOLM-13 [11]) of the same compound?
Answer: Dose-dependent effect

Question: And the Activity (Mus musculus)?
Answer: Non-toxic

Question: And the inhibition [12]?
Answer: 71%

Question: What about the Activity (MV4-11 [13]) of the same compound?
Answer: Active

Question: And the IC50 [14]?
Answer: 0.006 µM

Question: And the Activity (MOLM-13 [15])?
Answer: Active

Question: And the inhibition [16]?
Answer: 44%

Question: And the Activity (MV4-11 [17])?
Answer: inactive

Question: What about the IC50 [18] of the same compound?
Answer: 0.31 µM

Question: What about the GI50 (MOLT-4) of the same compound?
Answer: 7.4 µM
